# Source: ChEMBL document CHEMBL1135893, “Synthesis and mode of action of hydrophobic derivatives of the glycopeptide antibiotic eremomycin and des-(N-methyl-D-leucyl)eremomycin against glycopeptide-sensitive and -resistant bacteria” (J Med Chem, 2002)
# Experiments:
# Staphylococcus aureus [1] = test: Antibacterial activity evaluated as minimum inhibitory concentration against 3798 Staphylococcus aureus (GISA); type: functional; set-up: unit not given beside the values
# Outline: (§1)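 Broth microdilution in Mueller Hinton broth per NCCLS procedure; repeat results usually identical, always within 2-fold. GISA strains 3797 (HIP-5836 New Jersey) and 3798 (HIP-5827 Michigan); 533 S. epidermidis and 602 S. haemolyticus are clinical isolates; vancomycin-resistant enterococci have confirmed genotype.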
# Enterococcus faecium [2] = test: Antibacterial activity evaluated as minimum inhibitory concentration against 569 Enterococcus faecium (GRE); type: functional; outline: as §1
# [3] = system: Staphylococcus haemolyticus; test: Antibacterial activity evaluated as minimum inhibitory concentration against 602 Staphylococcus haemolyticus; set-up: unit not given beside the values
# Nucleic Acid [4] = test: Inhibition of the peptidoglycan synthesis in the absence of dipeptide bonding using UDP-MurNAc-tetrapeptide; type: nucleic-acid assay
# Outline: (§2)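 Peptidoglycan synthesis run on filter plates with E. coli OV58 (pTA9) membranes, UDP-MurNAc-pentapeptide or UDP-MurNAc-tetrapeptide plus UDP-N-acetyl-[14C]-D-glucosamine as substrates; radiolabel incorporation into peptidoglycan measured. IC50 from at least six drug concentrations in duplicate, fitted by four-parameter logistic nonlinear regression.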
# Nucleic Acid [5] = test: Ratio UDP-MurNAc-tetrapeptide to UDP-MurNAc-Pentapeptide; type: nucleic-acid assay
# Enterococcus faecium [6] = test: Antibacterial activity evaluated as minimum inhibitory concentration against 568 Enterococcus faecium (GSE); type: functional; outline: as §1
# Enterococcus faecalis [7] = test: Antibacterial activity evaluated as minimum inhibitory concentration against 560 Enterococcus faecalis (GRE); type: functional; outline: as §1
# Enterococcus faecalis [8] = test: Antibacterial activity evaluated as minimum inhibitory concentration against 559 Enterococcus faecalis (GSE); type: functional; set-up: unit not given beside the values; outline: as §1
# Staphylococcus aureus [9] = test: Antibacterial activity evaluated as minimum inhibitory concentration against 3797 Staphylococcus aureus (GISA); type: functional; set-up: unit not given beside the values; outline: as §1
# Nucleic Acid [10] = test: Inhibition of the peptidoglycan synthesis in the absence of dipeptide bonding using UDP-MurNAc-pentapeptide; type: nucleic-acid assay; outline: as §2
# [11] = system: Staphylococcus epidermidis; test: Antibacterial activity evaluated as minimum inhibitory concentration against 533 Staphylococcus epidermidis; type: functional; outline: as §1
structure (smiles),measurement,setting,value
CCCCCCCCCCN[C@]1(C)C[C@H](O[C@@H]2[C@H](Oc3c4cc5cc3Oc3ccc(cc3Cl)[C@@H](O)[C@@H](NC(=O)[C@@H](CC(C)C)NC)C(=O)N[C@@H](CC(N)=O)C(=O)N[C@H]5C(=O)N[C@H]3C(=O)N[C@H](C(=O)N[C@H](C(=O)O)c5cc(O)cc(O)c5-c5cc3ccc5O)[C@H](O[C@H]3C[C@@](C)(N)[C@@H](O)[C@@H](C)O3)c3cccc(c3)O4)O[C@@H](CO)[C@H](O)[C@H]2O)O[C@H](C)[C@@H]1O,MIC,Staphylococcus aureus [1],4
same,MIC,Enterococcus faecium [2],4
same,MIC,[3],0.5
same,IC50,Nucleic Acid [4],13.3 µM
same,Ratio,Nucleic Acid [5],7.3
same,MIC,Enterococcus faecium [6],0.5
same,MIC,Enterococcus faecalis [7],8
same,MIC,Enterococcus faecalis [8],0.5
same,MIC,Staphylococcus aureus [9],4
same,IC50,Nucleic Acid [10],1.8 µM
same,MIC,[11],0.5
